Measured values: ChEMBL document CHEMBL1123436, “Comparative toxicities and analgesic activities of three monomethylated analogues of acetaminophen” (J Med Chem, 1986)

Assays:
Mus musculus [1] = experiment: (§1) Hepatotoxicity in Swiss-Webster Mice Caused by compound at 400 mg/kg (i.p.) (cobaltous chloride pretreated animals)dose; assay type: functional, organism-based; set-up: dose 400 mg/kg
Method in brief: (§2)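 Male Swiss-Webster mice (20 g), groups of 10. Cobaltous chloride (30 mg/kg ip) was given 48, 36, 24 and 12 h before drug, then drug ip in saline. At 24 h: survivors counted, plasma ALT measured, and H&E liver sections scored for necrosis in survivors. Values are means ± SE.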

[2] = (§3) Hepatotoxicity in Swiss-Webster Mice Caused by compound at 400 mg/kg (i.p.) (phenobarbital pretreated animals)dose; assay type: functional, Mus musculus; conditions: route intraperitoneal
Method in brief: (§4)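 Male Swiss-Webster mice (20 g), groups of 10. Sodium phenobarbital (80 mg/kg ip) was given 72, 60, 48 and 24 h before drug, then drug ip in saline. At 24 h: survivors counted, plasma ALT measured, and H&E liver sections scored for necrosis in survivors. Values are means ± SE.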

[3] = Hepatotoxicity in Swiss-Webster Mice Caused by compound at 400 mg/kg (i.p.) (phenobarbital pretreated animals)dose; 4/10; assay type: functional, Mus musculus; conditions: route intraperitoneal; method in brief: as §4
Mus musculus [4] = experiment: as §3; assay type: functional, organism-based; set-up: dose 400 mg/kg; method in brief: as §4
Mus musculus [5] = organism: Mus musculus; experiment: Analgesic activity determined in mice using the Bradykinin-induced Writhing test; assay type: functional
Method in brief: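 Male CD1 mice (15–20 g), test drug given orally 15 min before bradykinin ip (4 μg in 0.2 mL sterile water), then a second bradykinin injection (0.2 μg/0.1 mL) 15 min later. Writhing was scored over the next 10 min, with control groups of 10 mice. ED50 was derived by log-probit analysis from at least five doses, with 95% limits.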

Mus musculus [6] = experiment: Hepatotoxicity in Swiss-Webster Mice Caused by compound at 1000 mg/kg (i.p.) (pipernonyl butoxide pretreated animals)dose; assay type: functional, organism-based; set-up: dose 1000 mg/kg
Method in brief: (§5)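 Male Swiss-Webster mice (20 g), groups of 10. Piperonyl butoxide (neat, single 1360 mg/kg ip dose) was given 30 min before drug, then drug ip in saline. At 24 h: survivors counted, plasma ALT measured, and H&E liver sections scored for necrosis in survivors. Values are means ± SE.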

Mus musculus [7] = experiment: Hepatotoxicity in Swiss-Webster Mice Caused by compound at 400 mg/kg (i.p.) dose; 9/10; assay type: functional; conditions: route intraperitoneal
Method in brief: (§6)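 Male Swiss-Webster mice (20 g), groups of 10, were given a single ip dose of drug in saline with no pretreatment. Survivors were decapitated at 24 h and counted. Plasma ALT was measured, and liver sections (formalin-fixed, paraffin, H&E) were scored for necrosis severity in survivors. Values are means ± SE.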

[8] = Hepatotoxicity in Swiss-Webster Mice Caused by compound at 400 mg/kg (i.p.) (cobaltous chloride pretreated animals)dose; 8/10; assay type: functional, Mus musculus; conditions: route intraperitoneal; method in brief: as §2
Mus musculus [9] = experiment: Hepatotoxicity in Swiss-Webster Mice Caused by compound at 400 mg/kg (i.p.) (pipernonyl butoxide pretreated animals)dose; assay type: functional; conditions: route intraperitoneal; method in brief: as §5
Mus musculus [10] = experiment: Hepatotoxicity in Swiss-Webster Mice Caused by compound at 400 mg/kg (i.p.) (pipernonyl butoxide pretreated animals)dose; 9/10; assay type: functional; conditions: route intraperitoneal; method in brief: as §5
Mus musculus [11] = experiment: (§7) Hepatotoxicity in Swiss-Webster Mice Caused by compound at 400 mg/kg (i.p.) dose; assay type: functional; conditions: route intraperitoneal; method in brief: as §6
Mus musculus [12] = experiment: (§8) Hepatotoxicity in Swiss-Webster Mice Caused by compound at 750 mg/kg (i.p.) dose; assay type: functional; conditions: route intraperitoneal; method in brief: as §6
[13] = as §1; assay type: functional, Mus musculus; conditions: route intraperitoneal; method in brief: as §2
Mus musculus [14] = experiment: Hepatotoxicity in Swiss-Webster Mice Caused by compound at 750 mg/kg (i.p.) dose; 4/10; assay type: functional; conditions: route intraperitoneal; method in brief: as §6
Mus musculus [15] = experiment: as §8; assay type: functional, organism-based; set-up: dose 750 mg/kg; method in brief: as §6
Mus musculus [16] = experiment: as §7; assay type: functional, organism-based; set-up: dose 400 mg/kg; method in brief: as §6

Q: With `CC(=O)Nc1ccc(O)c(C)c1` as the compound, how does the Plasma ALT at 24 h (Mus musculus [1]) read?
A: Its Plasma ALT at 24 h is 345 mU ml-1.

Q: And the “Hepatic necrosis in survivors” value [2]?
A: The value was 3.5.

Q: What about the “Survivors at 24 h” value [3] of the same compound?
A: The value was 4.

Q: What about the Plasma ALT at 24 h (Mus musculus [4]) of the same compound?
A: Its Plasma ALT at 24 h is 5130 mU ml-1.

Q: And the ED50 (Mus musculus [5])?
A: Its ED50 is 94.6 mg/kg.

Q: And the Plasma ALT at 24 h (Mus musculus [6])?
A: Its Plasma ALT at 24 h is 83 mU ml-1.

Q: What about the “Survivors at 24 h” value (Mus musculus [7]) of the same compound?
A: The value was 9.

Q: And the “Survivors at 24 h” value [8]?
A: The value was 8.

Q: And the “Hepatic necrosis in survivors” value (Mus musculus [9])?
A: The value was 0.

Q: And the “Survivors at 24 h” value (Mus musculus [10])?
A: Its value is 9.

Q: What about the “Hepatic necrosis in survivors” value (Mus musculus [11]) of the same compound?
A: The value was 1.

Q: What about the “Hepatic necrosis in survivors” value (Mus musculus [12]) of the same compound?
A: Its value is 2.75.

Q: And the “Hepatic necrosis in survivors” value [13]?
A: The value was 0.56.

Q: What about the “Survivors at 24 h” value (Mus musculus [14]) of the same compound?
A: Its value is 4.

Q: What about the Plasma ALT at 24 h (Mus musculus [15]) of the same compound?
A: The Plasma ALT at 24 h was 3250 mU ml-1.

Q: What about the Plasma ALT at 24 h (Mus musculus [16]) of the same compound?
A: Its Plasma ALT at 24 h is 1080 mU ml-1.
